Measurements: ChEMBL document CHEMBL5108074 (J Med Chem, 2022)
In brackets after ≈: the same amount, converted by molar mass.

Tested on: not listed separately
Test: Apparent permeability of the compound across apical side to basolateral side in human Caco-2 cells incubated for 1 hr by LC-MS/MS analysis
Settings: Caco-2

Structure (SMILES)	Papp A→B at 1 h [×10⁻⁶ cm/s]
Nc1cccc2cc(CNC(=O)c3cnn(Cc4ccc(Cn5ccccc5=O)cc4)c3)ccc12	2

Same assay, conditions: caco-2, 1 h

Structure (SMILES)	Papp
COc1ccc(F)c(CNC(=O)c2cn(Cc3ccc(Cn4ccccc4=O)cc3)nc2CN(C)C)c1F	14 10^-6 cm/s
COCc1nn(Cc2ccc(Cn3ccccc3=O)cc2)cc1C(=O)NCc1cccc(OC)c1F	25 10^-6 cm/s

Molecular target: T1, Plasma kallikrein (Homo sapiens, UniProt P03952)
Test: Inhibition of human plasma kallikrein using H-D-Pro-Phe-Arg-AFC as flurogenic substrate preincubated for 5 mins followed by substrate addition by fluorometer analysis
Assay type: cell-free
Settings: not given

T1 sequence (P03952 20-390 limits assumed): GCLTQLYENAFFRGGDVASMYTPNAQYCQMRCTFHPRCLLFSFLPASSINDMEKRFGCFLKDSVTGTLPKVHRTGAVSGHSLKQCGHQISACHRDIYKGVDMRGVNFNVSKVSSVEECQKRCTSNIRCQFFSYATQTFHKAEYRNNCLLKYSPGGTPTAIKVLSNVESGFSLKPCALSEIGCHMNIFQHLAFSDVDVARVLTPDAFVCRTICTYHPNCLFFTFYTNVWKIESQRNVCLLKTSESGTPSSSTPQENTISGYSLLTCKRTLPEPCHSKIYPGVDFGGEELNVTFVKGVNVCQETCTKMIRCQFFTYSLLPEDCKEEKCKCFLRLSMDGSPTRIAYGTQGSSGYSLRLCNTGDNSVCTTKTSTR
T1 sequence (P03952 391-638 limits assumed): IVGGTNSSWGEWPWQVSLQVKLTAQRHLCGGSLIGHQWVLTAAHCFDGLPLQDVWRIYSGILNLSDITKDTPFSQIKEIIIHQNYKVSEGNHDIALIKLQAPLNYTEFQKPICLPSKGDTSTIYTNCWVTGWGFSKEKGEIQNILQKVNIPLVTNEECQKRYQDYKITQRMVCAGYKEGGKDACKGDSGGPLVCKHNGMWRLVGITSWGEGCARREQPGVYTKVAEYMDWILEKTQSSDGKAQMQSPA

Structure (SMILES)	IC50 [nM]
COCc1nn(Cc2ccc(Cn3ccccc3=O)cc2)cc1C(=O)NCc1nccc(OC(C)C)c1F	2400
N=C(N)c1ccc(CNC(=O)c2cnn(Cc3ccccc3)c2)cc1	62
COCc1nn(Cc2ccc(Cn3ccccc3=O)cc2)cc1C(=O)NCc1nccc(Cl)c1F	93
Cc1cc(C(=O)NCc2ccc(CN)cc2)c(C)n1Cc1csc(-c2ccccc2)n1	72
COCc1nn(Cc2ccc(Cn3ccccc3=O)cc2)cc1C(=O)NCc1nc(OC)ccc1F	900
Cc1cc(C(=O)NCc2ccc(CN)cc2)c(C)n1Cc1cccc(-c2ccccc2)c1	730
Cc1cc(C(=O)NCc2ccc(CN)cc2)c(C)n1Cc1csc(-c2ccccc2)c1	600
Cc1cccc(C)c1CNC(=O)c1cnn(Cc2ccc(Cn3ccccc3=O)cc2)c1	68
COc1ccc(F)c(CNC(=O)c2cn(Cc3ccc(Cn4ccccc4=O)cc3)nc2CN(C)C)c1F	6.3
COCc1nn(Cc2ccc(Cn3ccccc3=O)cc2)cc1C(=O)NCc1sccc1Cl	210
Cc1cc(C(=O)NCc2ccc(CN)cc2)c(C)n1Cc1csc(-c2cccnc2)c1	440
COCc1nn(Cc2ccc(Cn3ccccc3=O)cc2)cc1C(=O)NCc1cc[nH]n1	570
COc1cccc(CNC(=O)c2cnn(Cc3ccc(Cn4ccccc4=O)cc3)c2)c1	90
COCc1nn(Cc2ccc(Cn3ccccc3=O)cc2)cc1C(=O)NCc1ncc(Cl)cc1C#N	250
COCc1nn(Cc2ccc(Cn3ccccc3=O)cc2)cc1C(=O)NCc1cc(C)[nH]n1	220
NCc1ccc(CNC(=O)c2cnn(Cc3csc(-c4ccccc4)n3)c2)cc1	850

Structure (SMILES)	IC50 [nM]
O=C(NCc1c(F)cccc1F)c1cnn(Cc2ccc(Cn3ccccc3=O)cc2)c1	62
CCOc1ccnc(CNC(=O)c2cn(Cc3ccc(Cn4ccccc4=O)cc3)nc2COC)c1F	7.9
COCc1nn(Cc2ccc(Cn3ccccc3=O)cc2)cc1C(=O)NCc1nccc(OC)c1C	4.1
Cc1ccc(CNC(=O)c2cnn(Cc3ccc(Cn4ccccc4=O)cc3)c2)cc1	88
COCc1nn(Cc2ccc(Cn3ccccc3=O)cc2)cc1C(=O)NCc1cnccc1C(F)(F)F	460
O=C(NCc1c(F)cccc1Cl)c1cnn(Cc2ccc(Cn3ccccc3=O)cc2)c1	31
Cc1cc(C(=O)NCc2ccc(CN)cc2)c(C)n1Cc1ccccc1	3700
Cc1cc(C(=O)NCc2ccc(CN)cc2)c(C)n1Cc1coc(-c2ccccc2)n1	480
O=C(NCc1c(F)cccc1C(F)(F)F)c1cnn(Cc2ccc(Cn3ccccc3=O)cc2)c1	7.8
Cc1cc(C(=O)NCc2ccc(CN)cc2)c(C)n1Cc1ccc(-c2ccccc2)cc1	5600
COc1ccc(F)c(CNC(=O)c2cnn(Cc3ccc(Cn4ccccc4=O)cc3)c2)c1F	3
Cc1cc(C(=O)NCc2ccc(CN)cc2)c(C)n1CCCc1ccccc1	4800
Cc1cc(C(=O)NCc2ccc(CN)cc2)c(C)n1Cc1cc(-c2ccccc2)cs1	570
COCc1nn(Cc2ccc(Cn3ccccc3=O)cc2)cc1C(=O)NCc1cccc(OC)c1F	17
Cc1cnn(Cc2ccc(Cn3c(C)cc(C(=O)NCc4ccc(CN)cc4)c3C)cc2)c1	65

Tested on: not listed separately
Test: Metabolic stability in human liver microsomes assessed as intrinsic clearance per mg of protein measured upto 60 mins in presence of NADPH regenerating system by LC-MS/MS analysis
Assay type: ADME, Microsome
Settings: liver microsomes, read-out: CLH

Structure (SMILES)	microsomal CLint [µL/min/mg]
Nc1cccc2cc(CNC(=O)c3cnn(Cc4ccc(Cn5ccccc5=O)cc4)c3)ccc12	37

Same assay, conditions: microsomes, 1 h

Structure (SMILES)	microsomal intrinsic clearance [µL/min]
COc1ccc(F)c(CNC(=O)c2cn(Cc3ccc(Cn4ccccc4=O)cc3)nc2CN(C)C)c1F	280
CCOc1ccnc(CNC(=O)c2cn(Cc3ccc(Cn4ccccc4=O)cc3)nc2COC)c1F	69
COc1ccc(F)c(CNC(=O)c2cnn(Cc3ccc(Cn4ccccc4=O)cc3)c2)c1F	36
COCc1nn(Cc2ccc(Cn3ccccc3=O)cc2)cc1C(=O)NCc1cccc(OC)c1F	45

Molecular target: T1, Plasma kallikrein
Test: Inhibition of human plasma kallikrein using H-D-Pro-Phe-Arg-AFC as flurogenic substrate at 1000 nM preincubated for 5 mins followed by substrate addition by fluorometer analysis relative to control
Assay type: cell-free
Settings: not given
Outline: (§1)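 Crude library compounds (unpurified, dissolved in DMSO) were screened twice, once at each of the single concentrations. Human plasma kallikrein was preincubated with compound for 5 min, then H-D-Pro-Phe-Arg-AFC was added. Activity was followed as the kinetic rate of fluorogenic substrate cleavage, and percent inhibition was calculated relative to control.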

Structure (SMILES)	inhibition [%]
Cc1cccc(C)c1CNC(=O)c1cnn(Cc2ccc(Cn3ccccc3=O)cc2)c1	89
COc1cccc(CNC(=O)c2cnn(Cc3ccc(Cn4ccccc4=O)cc3)c2)c1	83
O=C(NCc1c(F)cccc1F)c1cnn(Cc2ccc(Cn3ccccc3=O)cc2)c1	88
Cc1ccc(CNC(=O)c2cnn(Cc3ccc(Cn4ccccc4=O)cc3)c2)cc1	84
O=C(NCc1c(F)cccc1Cl)c1cnn(Cc2ccc(Cn3ccccc3=O)cc2)c1	92
O=C(NCc1c(F)cccc1C(F)(F)F)c1cnn(Cc2ccc(Cn3ccccc3=O)cc2)c1	97

Molecular target: T1, Plasma kallikrein
Test: Inhibition of human plasma kallikrein using H-D-Pro-Phe-Arg-AFC as flurogenic substrate at 100 nM preincubated for 5 mins followed by substrate addition by fluorometer analysis relative to control
Assay type: cell-free
Settings: not given
Outline: as §1

Structure (SMILES)	inhibition [%]
Cc1cccc(C)c1CNC(=O)c1cnn(Cc2ccc(Cn3ccccc3=O)cc2)c1	53
COc1cccc(CNC(=O)c2cnn(Cc3ccc(Cn4ccccc4=O)cc3)c2)c1	35
O=C(NCc1c(F)cccc1F)c1cnn(Cc2ccc(Cn3ccccc3=O)cc2)c1	47
Cc1ccc(CNC(=O)c2cnn(Cc3ccc(Cn4ccccc4=O)cc3)c2)cc1	36
O=C(NCc1c(F)cccc1Cl)c1cnn(Cc2ccc(Cn3ccccc3=O)cc2)c1	61
O=C(NCc1c(F)cccc1C(F)(F)F)c1cnn(Cc2ccc(Cn3ccccc3=O)cc2)c1	83

Tested on: not listed separately
Test: Kinetic solubility of the compound in 0.1N HCl
Settings: not given

Structure (SMILES)	solubility kinetic [µg/mL]
COCc1nn(Cc2ccc(Cn3ccccc3=O)cc2)cc1C(=O)NCc1cccc(OC)c1F	> 120

Tested on: not listed separately
Test: Kinetic solubility of the compound in aqueous assay buffer at pH 7.7
Settings: not given

Structure (SMILES)	solubility kinetic [µg/mL]
COCc1nn(Cc2ccc(Cn3ccccc3=O)cc2)cc1C(=O)NCc1cccc(OC)c1F	> 120

Tested on: not listed separately
Test: Thermodynamic solubility of the compound in FaSSIF at 1 mg/ml at pH 6.5 measured after 4 hrs
Assay type: physicochemical
Settings: simulated gi fluid, pH 6.5, 4 h
Outline: (§2)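 Compound (nominal 1 or 100 mg/mL as free base) added to biorelevant medium preheated to 37 °C: FaSSGF at pH 1.6 or FaSSIF at pH 6.5. Vortexed, then shaken 4 h at 37 °C (~500 rpm). Centrifuged at 15000g for 10 min at 37 °C. Supernatant diluted and quantified against calibration standards. Crystalline material used where stated.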

Structure (SMILES)	Therm_solubility [µg/mL]
COCc1nn(Cc2ccc(Cn3ccccc3=O)cc2)cc1C(=O)NCc1nccc(OC)c1C	110

Tested on: not listed separately
Test: Thermodynamic solubility of the compound in FaSSGF at 1 mg/ml at pH 1.6 measured after 4 hrs
Assay type: physicochemical
Settings: FaSSGF, pH 1.6, read-out: Therm_solubility
Outline: as §2

Structure (SMILES)	solubility thermodynamic at 4 h [µg/mL]
COCc1nn(Cc2ccc(Cn3ccccc3=O)cc2)cc1C(=O)NCc1nccc(OC)c1C	970 (≈ 1990 µM)

Tested on: not listed separately
Test: Clearance in Sprague-Dawley rat blood at 1 mg/kg, iv measured upto 24 hrs by LC-MS analysis
Assay type: ADME, organism-based
Settings: whole blood
Outline: (§3)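 Male Sprague-Dawley rats, two per route, single dose. IV: 1 mg/kg given as 1 mL/kg of a nominal 1 mg/mL formulation in vehicle. PO: 10 mg/kg given as 5 mL/kg of a 2 mg/mL formulation. PK parameters from noncompartmental analysis. Clearance expressed relative to rat liver blood flow of 80 mL/min/kg.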

Structure (SMILES)	clearance [mL/min/kg]
COCc1nn(Cc2ccc(Cn3ccccc3=O)cc2)cc1C(=O)NCc1nccc(OC)c1C	35

Tested on: not listed separately
Test: Clearance in Sprague-Dawley rat assessed as liver blood flow at 1 mg/kg, iv measured upto 24 hrs by LC-MS analysis
Assay type: ADME, organism-based
Settings: in vivo
Outline: as §3

Structure (SMILES)	LBF [%]
COCc1nn(Cc2ccc(Cn3ccccc3=O)cc2)cc1C(=O)NCc1nccc(OC)c1C	44

Tested on: not listed separately
Test: Half life in Sprague-Dawley rat at 10 mg/kg, po and 1 mg/kg, iv measured upto 24 hrs by LC-MS analysis
Assay type: ADME, organism-based
Settings: in vivo
Outline: as §3

Structure (SMILES)	t1/2 [h]
COCc1nn(Cc2ccc(Cn3ccccc3=O)cc2)cc1C(=O)NCc1nccc(OC)c1C	1

Tested on: not listed separately
Test: Oral bioavailability in Sprague-Dawley rat at 10 mg/kg measured upto 24 hrs by LC-MS analysis
Assay type: ADME, organism-based
Settings: in vivo
Outline: as §3

Structure (SMILES)	F [%]
COCc1nn(Cc2ccc(Cn3ccccc3=O)cc2)cc1C(=O)NCc1nccc(OC)c1C	31
